Rows were chosen to be rich in hits. Some 1.8% of all compounds tested hit in one or more screens of this group.
TCR CD3 inh: inhibitors of human TCR-CD3 interaction; TAMRA-labeled TCR probe fluorescence, biochemical; inhibition, % at 9.4 µM; AID 651800; hit rate 0.37% among 360,000;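 further: recombinant mutant TCR 2C K166C tagged with TAMRA read by polarization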
SIAE inh: inhibitors of human sialic acid acetylesterase SIAE; Q9HAT2; SIAE FP-Rh probe binding, fluorescence polarization; inhibition, % at 9.66 µM; hit rate 0.69% among 370,000; AID 1053197;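 active means inhibition above a cutoff: mean of compounds within the control limits plus 3 SD of those, cut at about 17% in these data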
Tn7 DDE FP: DD(E)-Tn7 binding inhibition, primary FP screen. P02675. FP displacement of FITC-Tn7 peptide from fibrin DD(E); 0% = median of compound wells per plate. inhibition, % at 8.3 µM. hit rate 0.13% among 370,000. AID 720508;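 active means inhibition above the mean of compounds falling within the control limits plus 3 SD of them, cut at about 14% in these data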
Target sequence (P02675 whole entry, looked up): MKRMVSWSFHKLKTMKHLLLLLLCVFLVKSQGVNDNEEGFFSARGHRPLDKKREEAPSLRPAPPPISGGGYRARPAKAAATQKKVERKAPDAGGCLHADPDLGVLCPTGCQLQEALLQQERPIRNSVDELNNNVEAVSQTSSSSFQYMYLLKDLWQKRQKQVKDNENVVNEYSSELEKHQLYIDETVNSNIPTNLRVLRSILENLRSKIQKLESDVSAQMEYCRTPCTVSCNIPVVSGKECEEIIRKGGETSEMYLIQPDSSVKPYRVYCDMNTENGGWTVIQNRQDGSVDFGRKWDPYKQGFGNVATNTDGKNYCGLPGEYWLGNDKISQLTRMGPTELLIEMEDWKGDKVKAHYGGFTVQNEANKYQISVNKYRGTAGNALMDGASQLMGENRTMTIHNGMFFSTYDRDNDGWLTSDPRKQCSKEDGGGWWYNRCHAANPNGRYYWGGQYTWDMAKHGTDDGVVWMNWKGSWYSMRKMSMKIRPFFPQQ
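Assay system: Fibrin-DD(E) protein isolated from polymerized human fibrin clots; read-out basis: percent inhibition; medium: Tris/NaCl/CaCl2 buffer, pH 7.8; signal: FP measurement; incubation: 10 min plus 3 h, room temperature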
ABHD4 inh: inhibits mouse alpha/beta hydrolase domain 4 | Q8VD66 | purified mABHD4, FP-Rh probe fluorescence polarization | inhibition, % at 8.92 µM | hit rate 0.54% among 370,000 | AID 720543;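 active means inhibition exceeding the mean over every tested compound plus 3 SD, cut at about 30% in these data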
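Assay system: mABHD4 protein; medium: HEPES pH 7.0, NaCl, Pluronic buffer; dosing: 8.92 µM, single dose; schedule: 45 min + 60 min at 25 °C; signal: FP readout, ex 525 nm / em 598 nm; read-out: normalized percent inhibition of probe labeling; repeats: single replicate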
HTRA1 inhibitor: inhibitors of human serine peptidase HTRA1; Q92743; recombinant HTRA1, FP-rhodamine activity-based probe, fluorescence polarization; inhibition, % at 5.96 µM; hit rate 0.5% among 340,000; in the data active means inhibition above about 36%
Tn6 DDE FP: inhibitors of Tn6 peptide binding to human fibrin DD(E). Fibrin DD(E) TRITC-Tn6 fluorescence polarization displacement. inhibition, % at 8.3 µM. P02675. hit rate 0.21% among 370,000;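 active means inhibition above a per-campaign cutoff: mean of compounds within control limits plus 3 SD, cut at about 15% in these data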
BSA TAMRA ctr: BSA probe counter-screen for TCR-CD3 inhibitors. TAMRA-labeled BSA probe fluorescence counterscreen. inhibition, % at 9.4 µM. hit rate 10% among 1,200. shares compounds with TCR CD3 inh; in the data active means inhibition above about 23%
TCR-CD3 inh conf: confirmation of human TCR-CD3 interaction inhibitors | inhibition, % at 9.4 µM | shares compounds with TCR CD3 inh | hit rate 48% among 1,200 | TAMRA-labeled TCR probe fluorescence binding assay | AID 652036
DDE Tn7 confirm: confirmation of inhibitors of Tn7 binding to human fibrin DD(E) | AID 720628 | inhibition, % at 8.3 µM | hit rate 5% among 460 | FP displacement of TRITC-Tn7 peptide from DD(E); 0% set at plate's compound-well median | shares compounds with Tn7 DDE FP;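 active means inhibition above the campaign cutoff, the mean of compounds within control limits plus 3 SD, cut at about 14% in these data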;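 further: displacers lower polarization since freed probe rises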
Tn7 DDE ctr: counter-screen hit for Tn7 peptide-fibrin DD(E) binding disruption | TRITC-Tn7 probe displacement, fluorescence polarization | inhibition, % at 8.3 µM | shares compounds with Tn7 DDE FP | hit rate 3% among 460;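 active means inhibition above the cutoff, the mean of compounds lying between the control bounds plus 3 SD of those compounds, cut at about 17% in these data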
mABHD4 conf: confirmation of mouse ABHD4 inhibitors; shares compounds with ABHD4 inh; purified mABHD4, FP-Rh probe fluorescence polarization; inhibition, % at 8.92 µM; hit rate 55% among 1,800; AID 720658;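 active means mean inhibition across replicates above the hit cutoff set in the primary screen, cut at about 30% in these data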
SIAE inh conf: human SIAE inhibition, confirmation. shares compounds with SIAE inh. SIAE FP-Rh activity-based probe, fluorescence polarization. inhibition, % at 9.66 µM. hit rate 13% among 2,300. AID 1117263;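 active means mean inhibition of the replicates above the hit cutoff set in the primary screen, cut at about 17% in these data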;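 further: inhibitors lower polarization as more probe stays unbound to SIAE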
Numbers stand for hits; - = inactive; . = no result shown. Unless noted, no stated cut-off is given here; in the data, active means inhibition above about 19%; inactive means the rest.

SMILES	TCR CD3 inh	SIAE inh	Tn7 DDE FP	ABHD4 inh	HTRA1 inhibitor	Tn6 DDE FP	DDE Tn7 confirm	Tn7 DDE ctr	others
COC(=O)[C@]12C[C@H](CC(=O)N3CCCC3)C(=O)N(Cc3ccc(Cl)cc3Cl)C1=C[C@H](COCc1ccccc1)O[C@@H]2C	.	-	-	-	.	-	.	.
Cc1cc(NC(=O)COC(=O)c2ccc(OC(F)(F)F)cc2)no1	-	-	16	-	-	-	-	-
COc1cccc(C(=O)N/N=c2/oc3ccccc3cc2C(N)=O)c1	-	-	14	-	-	-	-	-
CCOC(=O)C1=CCN(S(=O)(=O)c2cccc(Cl)c2)C1c1cccc(Cl)c1 (stereo not drawn)	-	-	16	-	.	-	-	-
CC(=O)NC(c1cccs1)c1cc(F)c2cccnc2c1O (stereo not drawn)	-	-	-	-	-	-	.	.
O=C(c1ccc2c(c1)OCO2)N1CCC(Oc2cccnc2)CC1	.	-	-	-	.	-	.	.
C[C@H]1[C@@H](N(C)Cc2cccs2)CC[C@@]23CCCN2C(=O)CCC[C@@H]13	.	-	-	-	.	-	.	.
COC(=O)[C@]12C=CCN1[C@@H](c1ccc(OC)c(OC)c1)c1c(c3ccccc3n1S(=O)(=O)c1ccc(C)cc1)C2	.	-	-	-	.	-	.	.
CCC(=O)NC(c1ccco1)c1cc(Cl)c2ccccc2c1O (stereo not drawn)	-	-	-	-	-	-	.	.
COc1ccccc1N1CCN(CC(=O)c2c(C)[nH]c3ccccc23)CC1	-	-	16	-	-	-	-	-
CCCCn1c(N)c(N(CCOC)C(=O)C2CCN(S(=O)(=O)c3ccc(F)cc3)CC2)c(=O)[nH]c1=O	-	-	17	-	-	-	-	-
CSc1ccc(C2C(C(=O)c3ccco3)=C(O)C(=O)N2c2nnc(SC)s2)cc1 (stereo not drawn)	-	-	26	-	-	-	-	-
CC(=O)Nc1ccc(N2C(=O)c3cccc4c(O)ccc(c34)C2=O)cc1	54	26	20	-	-	-	-	-	BSA TAMRA ctr=74;TCR-CD3 inh conf=52;SIAE inh conf=17
C[C@H]1[C@H](NC(=O)c2cccc(C(F)(F)F)c2)CC[C@@]23CCCN2C(=O)CCC[C@@H]13	.	-	-	-	.	-	.	.
O=C1CC(c2ccco2)=Nc2ccccc2N1	-	-	-	-	-	-	.	.
O=C1c2cccc3c(O)ccc(c23)C(=O)N1c1ccc(Cl)cc1	32	37	40	57	-	-	-	-	BSA TAMRA ctr=26;TCR-CD3 inh conf=21;mABHD4 conf=31;SIAE inh conf=-
Cc1ccc(C2C(C(=O)c3cccs3)=C(O)C(=O)N2c2nnc(C)s2)cc1 (stereo not drawn)	-	-	32	-	-	-	-	-
CCCCNC(=O)C[C@H]1C[C@@]2(C(=O)OC)C(=C[C@H](C(C)(C)C)O[C@@H]2C)N(Cc2ccccc2)C1=O	-	-	-	-	.	-	.	.
Nc1n[nH]c2cc(=O)n(-c3cccc(C(F)(F)F)c3)nc12	-	-	-	-	-	-	.	.
Clc1ccc(-n2c(SCc3cccc4ccccc34)nnc2-c2ccco2)cc1	.	-	14	-	.	-	-	-
CC(C)c1ccccc1NC(=O)CSc1n[nH]c(=O)n1C1CC1	-	-	14	-	-	-	-	-

Compound activity deposited in PubChem BioAssay by The Scripps Research Institute Molecular Screening Center.
